18 molecules from PubChem BioAssay can be followed below.

A short description of test [1]: S. cerevisiae growth inhibition in permissive medium (OD615), pilot counter-assay for S. cerevisiae lifespan shortening project, permissive growth control (AID 705;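 active means growth inhibition above 25% in both replicates, a cutoff set 3 SD above the mean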). The following applies: OD615, 24 h, at 10 µM, active compounds read high. In short, it runs like this:
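Test system: Saccharomyces cerevisiae strain carrying genetically modified DeaD replicative-lifespan system; buffer or medium: SC raffinose/galactose permissive medium; dosing: one dose 10 µM, DMSO 0.25% final; times: 24 h exposure, 30 °C; measured by: OD at 615 nm; read-out basis: growth inhibition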

Test [2] can be described thus: S. cerevisiae growth inhibition in restrictive medium, OD615, pilot screen, restrictive growth control, yeast lifespan reduction project (AID 706;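 active means growth inhibition above a set limit, 3 SD over mean compound inhibition, in both replicates, cut at about 43% in these data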;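 further: modified DeaD lifespan yeast strain shifted to restrictive glucose medium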). Conditions: OD615, 48 h, at 10 µM, active compounds read high. In short, it runs like this: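 material = engineered S. cerevisiae DeaD strain | buffer or medium = glucose-based CSMM-D restrictive medium | dosing = one concentration, 10 µM final, 0.25% DMSO | schedule = 4 h pre-growth plus 48 h compound exposure, 30 °C | detection = OD615 absorbance reading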

Test [3] is described as follows: doxorubicin toxicity protection in MRP-1 cells – H69AR cells, CellTiter-Glo, duplicate, MRP-1 activator project, pilot screen (AID 807;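 active means viability increase at or above a cutoff of the median across tested compounds plus 3 SD, cut at about 8.5% in these data, passing the limit was not always enough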;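 further: compound pretreatment 18-22 h then 72 h combined with doxorubicin; 0% = doxorubicin alone and 100% = vehicle without doxorubicin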). The following applies: H69AR viability with doxorubicin, CellTiter-Glo luminescence; at 10 µM; active compounds read high.
A short description of test [4]: viability of HCT116 without oncogenic beta-catenin – human colon tumor cells, pilot screen (AID 823).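 Further: 0% = wells killed by 20 µM Hyamine and 100% = untreated DMSO cell wells.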 Conditions: HCT116 beta-catenin knockout viability, CellTiter-Glo, 60 h; at 10 µM; active compounds read low. On the technique in general: In ATP-based viability assays light output follows the ATP content of the culture.
Test [5] is described as follows: viability of PTEN-null HCT116 cells – cell-based, HCT116 clonal line, CellTiter-Glo, pilot screen (AID 824;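 active means viability at or below 27.92% in each of two runs, the all-compound median minus 4 SD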;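 further: 0% = 20 µM Hyamine control and 100% = vehicle cell control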). The following applies: HCT116 PTEN-deleted viability, 60 h, at 10 µM, active compounds read low.
Test [6] is described as follows: RAM pathway blockade in budding yeast – dse1pr::URA3 reporter, 5-FOA selection, pilot screen (AID 869;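 active means inhibition over a set limit, the all-compound mean plus 3 SD, in both replicate runs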;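 further: 0% = DMSO wells with no growth and 100% = 10 µM 1-NA-PP1 with full growth; RAM network block rescues cells from 5-FOA so hits raise OD615 growth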). The following applies: S. cerevisiae dse1pr::URA3 5-FOA growth, OD615, 2 d; at 10 µM; active compounds read high; strain carries analog-sensitive mutant Cbk1 kinase.
Test [7] in a line: RAM signaling pathway blockade in yeast – S. cerevisiae, Pdr1DBD-CYC8 efflux-inhibited sensitized strain, primary screen (AID 1298;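 active means RAM network inhibition above 8.4% in each of two replicates, 3 SD over the compound average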;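 further: 0% = DMSO untreated cells without growth and 100% = 10 µM 1-NA-PP1 full growth; higher means more yeast growth rescued from 5-FOA killing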). Conditions: S. cerevisiae cbk1-as DSE1-URA3 strain, 5-FOA growth OD615, 2 d; at 50 µM; active compounds read high.

Each structure is given as a SMILES string. A number with no mark means an inactive call. Inconclusive results are not listed. Active and inactive are the calls of the source.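 How the source made its calls, unless noted: active means cell viability at or below a set limit in both duplicate runs, the limit being the all-compound median minus 4 SD (cut at about 23% in these data, passing the limit was not always enough); inconclusive means no clear call, values can overlap the other calls; inactive means the rest.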

On to `O=C(NCC(c1cccs1)N1CCOCC1)c1cc2ccccc2o1` (stereo unspecified), for which the figures for the growth inhibition in test [1] and in test [2] were -2.08% and -15.1%, respectively. Moreover, in test [3], the viability increase is -1.69%. For the same molecule, the viability (usually a read-out of living cells in per cent, often relative to untreated cells) is 99.3% in test [4] and 100% in test [5]. Besides, in test [6], the inhibition (commonly the change of the read-out against control, counted positive when it falls) was 0.345%. Besides, in test [7], the RAM network inhibition was 0.26%.
Take `CCCCn1c(NC(=O)c2ccccc2)nc2ccccc21`: the growth inhibition was 8.39% in test [1] and -7.56% in test [2]. For the same molecule, the viability increase in test [3] was -3.95%. The viability was 22.1% (active) in test [4] and 18.3% (active) in test [5]. In addition, the inhibition in test [6] was -0.145%. For the same molecule, the RAM network inhibition in test [7] is 3.88%.
For `c1ccc(-c2noc(CSc3nnnn3-c3ccccc3)n2)cc1`, the figures for the growth inhibition in test [1] and in test [2] were -10.7% and 22.4%, respectively. Besides, in test [3], the viability increase is 0.25%. For the same molecule, the viability is 97.8% in test [4] and 94% in test [5]. Further, the inhibition in test [6] is 0.485%. Besides, the RAM network inhibition in test [7] is 3.86%.
For `COc1cc(C)c(C)cc1S(=O)(=O)N1CCN(Cc2ccccc2)CC1`, the growth inhibition in test [1] is 9.11%; in test [2], -12.5%. The viability increase in test [3] was -3.89%. The viability is 96.3% in test [4] and 93.5% in test [5]. Also, the inhibition in test [6] was 0.025%. Also, the RAM network inhibition in test [7] was 5%.
For the molecule `CCOC(=O)CCc1c(C)c2c(C)nn(-c3ccccc3)c2[nH]c1=O`, the growth inhibition in test [1] is -2.26%; in test [2], -0.33%. In addition, in test [3], the viability increase is -1.19%. Moreover, the viability in test [4] is 99%; in test [5], 95.9%. In addition, the inhibition in test [6] is 1.65%. For the same molecule, the RAM network inhibition in test [7] is 1.84%.
Consider `COc1ccc(NC(=O)C2CCCN2S(=O)(=O)c2ccc3c(c2)CCC(=O)N3)cc1Cl` (stereo unspecified), for which the growth inhibition in test [1] is -1.44%; in test [2] it was -23.7%. In addition, the viability increase in test [3] was -2.9%. Moreover, the viability was 90.8% in test [4] and 87.7% in test [5]. In addition, the inhibition in test [6] is 1.18%. In addition, in test [7], the RAM network inhibition was 1.9%.
For `Cc1cccc(Nc2ncnc3nc[nH]c23)c1C`, the growth inhibition in test [1] is -10.5%; in test [2] it was -8.69%. Further, the viability increase in test [3] was -1.75%. For the same molecule, the viability in test [4] and in test [5] was 103% in each case. The inhibition in test [6] is 2.98%. Moreover, the RAM network inhibition in test [7] is 4.52%.
For `Cc1cccn2cc(-c3ccc(S(=O)(=O)N4CCOCC4)cc3)nc12`, the growth inhibition in test [1] is -12.6%; in test [2], -19.7%. Also, the viability increase in test [3] is -1.3%. For the same molecule, the viability in test [4] was 83.5%; in test [5], 91%. Besides, in test [6], the inhibition was 1.75%. Further, the RAM network inhibition in test [7] is 2.29%.
As for `O=C(O)c1cccc(CN2C(=O)CSC2=O)c1`, the growth inhibition in test [1] is -9.39%; in test [2] it was -12.3%. Moreover, the viability increase in test [3] was -0.3%. The figures for the viability in test [4] and in test [5] were 95.7% and 97.5%, respectively. Further, in test [6], the inhibition was 0.91%. Further, the RAM network inhibition in test [7] is 1.41%.
With `CC1=CCC2C(=O)N(c3ccc(C)c(Br)c3)C(=O)C2C1` (stereo unspecified), the growth inhibition is 5.96% in test [1] and -0.835% in test [2]. Besides, in test [3], the viability increase was 0.55%. Also, the results for the viability in test [4] and in test [5] were 99.5% and 95.4%, respectively. The inhibition in test [6] was 0.08%. Also, the RAM network inhibition in test [7] is 0%.
As for `CCSC1=N/C(=C\c2ccc(C(=O)O)cc2)C(=O)S1`, the growth inhibition in test [1] is -3.9%; in test [2], -3.52%. Further, in test [3], the viability increase is -2.03%. The viability is 95.4% in test [4] and 100% in test [5]. For the same molecule, the inhibition in test [6] was 1.83%. Moreover, in test [7], the RAM network inhibition is 8.27%.
As for `Cc1ccc(N(C(=O)c2cccs2)C2C=CS(=O)(=O)C2)cc1` (stereo unspecified), the growth inhibition in test [1] was -11.1%; in test [2] it was -10.6%. The viability increase in test [3] was -2.23%. Moreover, the viability in test [4] was 98.3%; in test [5] it was 94%. For the same molecule, in test [6], the inhibition is 1.96%. The RAM network inhibition in test [7] is 1.19%.
As to `COc1cc(S(=O)(=O)N2CCN(Cc3ccc4c(c3)OCO4)CC2)c(C)cc1C`, the growth inhibition in test [1] is -4.19%; in test [2], -11.6%. Further, the viability increase in test [3] was -4.77%. The viability was 57.5% in test [4] and 71.1% in test [5]. For the same molecule, the inhibition in test [6] is 2.5%. In test [7], the RAM network inhibition is 5.84%.
On to `CC1CCCCN1CCn1cnc2c([nH]c3ccccc32)c1=O` (stereo unspecified), for which the growth inhibition in test [1] was -2.21%; in test [2], 5.29%. For the same molecule, the viability increase in test [3] is -4.17%. In addition, the results for the viability in test [4] and in test [5] were 88.1% and 87.4%, respectively. In test [6], the inhibition was -0.135%. For the same molecule, the RAM network inhibition in test [7] was 4.11%.
In the case of `COc1ccccc1N(CC(=O)Nc1c(C)cccc1C)S(C)(=O)=O`, the results for the growth inhibition in test [1] and in test [2] were -11.2% and -8.78%, respectively. The viability increase in test [3] is -1.48%. In addition, the viability in test [4] is 101%; in test [5] it was 98.2%. Besides, in test [6], the inhibition was 0.715%. For the same molecule, the RAM network inhibition in test [7] was 3.12%.
For the molecule `Nn1c(SCC(=O)Nc2ccc(F)cc2)nnc1-c1ccccn1`, the growth inhibition is -4.5% in test [1] and 0.845% in test [2]. Further, in test [3], the viability increase is -0.55%. Further, the viability was 109% in test [4] and 95.7% in test [5]. Also, the inhibition in test [6] is 1.88%. The RAM network inhibition in test [7] is 0.9%.
Turning to `CCOC(=O)N1CCC(NC(=O)CN2C(=O)CSc3ncccc32)CC1`, the results for the growth inhibition in test [1] and in test [2] were 0.38% and -5.29%, respectively. Moreover, in test [3], the viability increase is -0.23%. Besides, the figures for the viability in test [4] and in test [5] were 104% and 99%, respectively. Besides, in test [6], the inhibition is 2.81%. Also, in test [7], the RAM network inhibition was 1.48%.
With `COc1cccc(-c2cc(C(=O)Nn3cnnc3)c3ccccc3n2)c1`, the values for the growth inhibition in test [1] and in test [2] were -12.2% and -11.8%, respectively. In addition, the viability increase in test [3] is -3.9%. In addition, the figures for the viability in test [4] and in test [5] were 92.5% and 94.6%, respectively. Moreover, the inhibition in test [6] was 1.52%. In addition, in test [7], the RAM network inhibition was 3.38%.
